MT stabilize HCS: stabilizes microtubules in HeLa cells; HeLa tubulin immunostaining HCS, 24 h; share of cells brighter than vehicle mean+2SD; AID 2205; 200,000 tested, 0.83% active; % tubulin-high responders, % at 10 µM;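 active means plate Z-score above 3 for both tubulin-high and condensed-nucleus cell shares, with cell loss under 80%, at 10 µM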;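 further: anti alpha tubulin signal scored within the nucleus-defined area of each cell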
HSV augment: increases HSV replication in cells | HSV replication augmentation in cells, fold increase | maximum fold increase | 220,000 tested, 0.005% active | AID 1956; in the data active means maximum fold increase above about 1.5; tested in PC3 cells
Dynein cargo inh: dynein cargo transport inhibition | 3617.4 mouse cells, GR-EGFP nuclear translocation imaging; test concentration mostly 20 µM; stimulated with dexamethasone, 1 µM; hits give low values | 220,000 tested, 0.47% active | z-score, hits read low;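 active means plate z-score of nuclear minus cytoplasmic receptor signal below a set negative limit, without overly bright fluorescence or cell loss, cut at about -3.5 in these data, passing the limit was not always enough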;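 further: z-score of nuclear minus cytoplasmic ring GR-EGFP intensity difference per well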
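medium = tetracycline-free induction medium containing charcoal-stripped FBS | probe or stimulus = dexamethasone, 1.0 µM final | timing = 48 h induction, then 1 h compound, then 30 min agonist, 37 °C | detection = automated 10x imaging of fixed Hoechst-stained cells | read-out basis = nuclear versus cytoplasmic GR-EGFP signal, averaged per well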
L major viab: inhibitors of Leishmania major promastigote growth; Leishmania major promastigotes, resazurin fluorescence viability; 200,000 tested, 9% active; AID 1063; inhibition, % at 10 µM; in the data active means inhibition above about 50%;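 further: promastigotes grown with compound for 44 hours at 28 °C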
bCat nuc transl: modulators of beta-catenin nuclear translocation. nuclear translocation activity, % at 5 µM. AID 1665. HeLa beta-catenin nuclear translocation, immunofluorescence imaging. 190,000 tested, 0.3% active;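 active means nuclear translocation activity above 50% at 5 µM, with a well cell count of 50 or more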;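 further: per-cell ratio of nuclear to cytoplasmic median beta-catenin stain intensity; plate controls were DMSO negative control for no effect and GSK-3 inhibitor IX positive control for full effect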
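Test system: human HeLa cell line; Doses: 5 µM primary, 0.02–20 µM confirmation; Incubation: 24 h compound exposure, 37°C; Detection: beta-catenin immunofluorescence imaging with DAPI; Read-out: beta-catenin nuclear/cytoplasmic ratio, % activation.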
Numbers without * were called inactive; i = inactive; x = no result given. An excerpt weighted towards active compounds, which were near 8.9% of everything screened.

SMILES	MT stabilize HCS	HSV augment	Dynein cargo inh	L major viab	bCat nuc transl
Cc1sc2nc(SCC(N)=O)n(-c3ccccc3)c(=O)c2c1C	6.0	i	-0.629	2.5	1.1
Cc1ccc(CN=c2c([N+](=O)[O-])nn(-c3ccc(Cl)cc3)n2O)cc1	4.3	i	-0.784	7.2	-3.3
Cc1cccc(CN2CCN(CCCc3ccccc3)CC2)c1	1.4	i	-0.0196	96.2*	-1.7
CCc1ccc(NC(=O)C(C)OC(=O)c2cccc(S(=O)(=O)N3CCc4ccccc4C3)c2)cc1 (centres undefined)	4.2	i	0.632	88.9*	0.0
Cc1ccc(Cl)cc1N1CCN(c2cccc[n+]2C)CC1	1.5	i	0.662	73.6*	-3.6
CCNS(=O)(=O)c1ccc2nc(NC(=O)/C=C/c3cc(OC)c(OC)c(OC)c3)sc2c1	5.5	i	-0.656	51.9*	0.0
O=C(N/N=C/c1cc([N+](=O)[O-])ccc1O)c1ccc2c(c1)OCCO2	8.9	i	0.696	98.0*	0.9
Cc1noc(C)c1COc1cccc(C(=O)Nc2ccc(C#N)cc2)c1	2.6	i	1.34	82.8*	x
Cc1cc2nc(-c3ccc(SCc4ccc(C#N)cc4)nc3)[nH]c2cc1C	2.9	i	0.121	61.8*	1.6
CCCCCc1ccc(OCCC[n+]2ccccc2)c(CCCCC)c1	x	i	-0.741	x	3.5
O=C(Nc1cccc(F)c1)C1CCN(c2nnnn2-c2ccccc2)CC1	1.9	i	-0.772	37.3	-1.1
CCS(=O)(=O)NCC(c1cccnc1)N1CCN(c2ccccc2F)CC1 (centres undefined)	6.7	i	0.309	78.5*	0.3
CCOC(=O)c1cc(CC)sc1N1C(=O)CC(Sc2ncccc2C(=O)O)C1=O (centres undefined)	1.8	i	0.232	-11.1	-2.9
CCCCn1nc2cc(C(=O)NCC3CC3)ccc2c1OCC	2.1	i	-0.575	-4.7	0.1
COc1ccc(-c2n(CC(=O)OC3CC(C)CCC3C(C)C)c3ccccc3[n+]2C)cc1 (centres undefined)	5.6	i	0.976	100.6*	2.6
CCN(CC)CCSc1nc(O)c(-c2ccccc2)c(=O)[nH]1	3.5	i	1.82	-7.8	-0.4
C/C(=N\OC(=O)NC(C)C)c1sc(-c2ccc(Cl)cc2)nc1C	1.7	i	0.908	6.6	x
COCCn1c(SCC(=O)N2CCc3ccccc3C2)nc2cc(Cl)ccc2c1=O	2.0	i	-0.313	59.8*	1.4
CCN(CC)C(=S)Nc1ccc(Cl)c(Cl)c1	2.5	i	1.6	61.8*	0.3
COc1ccccc1C(=O)C1CCCN(C(=O)CSc2ccccn2)C1 (centres undefined)	1.8	i	-0.251	-4.5	-1.7
Cn1nnnc1SCC(=O)NNC(=O)c1ccc(Cl)cc1	1.8	i	-0.934	-6.8	-0.7
N#Cc1c(NCCCO)nc(-c2ccco2)c2c1CCCC2	1.9	i	0.478	-3.8	-2.3
CCCc1cc(C(=O)N/N=C/c2ccc(CC)s2)c2ccccc2n1	34.2*	i	-0.76	7.7	x
CCN1CCCC1CNC(=O)c1ccc(N2CCOCC2)c(NS(=O)(=O)c2ccc(OC)cc2)c1 (centres undefined)	2.2	i	-0.369	10.3	x
O=C(COC(=O)CC1CC2CCC1C2)Nc1ccc(F)cc1 (centres undefined)	4.4	i	0.323	-8.9	-1.8
SMILES	MT stabilize HCS	HSV augment	Dynein cargo inh	L major viab	bCat nuc transl
O=C(c1ccc2snnc2c1)N1CCN(c2ccccn2)CC1	2.2	i	-1.32	0.7	0.3
COc1ccc(Br)cc1/C=N/NC(=O)c1ccc(OC)c(OC)c1	2.3	i	0.603	24.6	-2.1
NNC(=O)c1ccc2nc(-c3ccc(Br)cc3)cn2c1	1.1	i	0.527	54.2*	2.0
O=C1CN(C(=O)COc2cccc(F)c2)c2ccccc2N1	7.1	i	-0.459	-4.0	-1.4
COc1ccc(-c2cn3cc(C(=O)NN)ccc3n2)cc1	1.6	i	-0.277	1.8	-1.2
CCOc1ccc2nc(NC(=O)C3CCCN(S(=O)(=O)c4cccs4)C3)sc2c1 (centres undefined)	4.6	i	-0.639	54.5*	-0.4
CN1C(=S)SC2CS(=O)(=O)CC21C (centres undefined)	x	i	0.152	x	-0.8
COc1ccc(C(C(=O)OC(C)CN(C)C)c2ccccc2)cc1 (centres undefined)	1.7	i	-1.08	-6.3	-5.8
COc1ccc(-c2cc(C(=O)Nc3ccccc3N3CCOCC3)c3ccccc3n2)cc1OC	4.6	i	0.0677	64.5*	-6.2
O=C(CNc1ccc(F)cc1)c1ccccc1	3.1	i	-0.87	83.2*	-0.3
Cc1cccc(-n2cnc(C(=O)N/N=C\c3ccc(Br)cc3)c2)n1	3.7	i	-0.71	99.1*	-5.1
CCCS(=O)(=O)N1CCC(C(=O)N2CCN(Cc3ccccc3)CC2)CC1	1.9	i	-0.807	-2.3	-0.4
COC(=O)c1ccccc1NS(=O)(=O)c1ccc(O)c(C(=O)O)c1	4.4	i	1.1	-8.1	1.2
CCOC(=O)C1(Cc2ccccc2C(F)(F)F)CCN(CCCn2cccn2)CC1	1.2	i	-1.11	87.6*	2.6
S=C(NCCC(c1ccccc1)c1ccccc1)Nc1cccc(Cl)c1	2.1	i	-0.416	59.2*	0.9
CSCc1nnc(NC(=O)c2ccc(S(=O)(=O)N(C)C)cc2)o1	3.2	i	-0.516	-7.7	-0.6
COC(=O)c1c(NC(=O)CSc2nnnn2C)sc(C)c1C	2.0	i	-0.432	2.5	-3.3
CCCCNC(=O)c1ccc2c(OCC)n(CCCC)nc2c1	2.1	i	-0.217	4.6	-1.4
CC(C)(C)NC(=O)Nc1ccccc1C(N)=O	3.3	i	0.493	-3.5	-0.8
CCC(CC)C(=O)Nc1cc(C(=O)NCCc2ccccc2)ccc1Cl	3.9	i	0.901	2.0	-2.0
FC(F)(F)c1nnc(-c2ccccc2)nc1Sc1ccc(Cl)cc1	2.0	i	-2.57	30.7	-1.4
NCCCCCc1nnc(SCc2ccccc2Cl)o1	3.0	i	-0.118	98.8*	-0.9
COCCCNCCCOc1ccc(Cl)cc1C(C)(C)C	2.4	i	-0.0784	100.3*	x
CC1(C)CC(NC(=O)COc2ccc3ccccc3c2)CC(C)(C)N1	3.0	i	0.894	83.5*	3.4
Cc1ccc(/C=N\NC(=O)c2cc([N+](=O)[O-])cc([N+](=O)[O-])c2)o1	5.8	i	-0.0824	57.6*	-0.7
COC(=O)c1c(NC(=O)CN2CCC3(O)CCCCC3C2c2ccc(F)cc2)sc(C)c1C (centres undefined)	3.8	i	-0.0533	77.3*	-1.4
S=c1[nH]nc(-c2ccccn2)n1/N=C/c1ccc(Cl)c(Cl)c1	x	i	-0.177	x	-2.8

Assay outcomes (PubChem BioAssay)
